≈ marks a conversion by molar mass, not a printed value.
How the values were obtained:
[1] = tested on: Mus musculus; assay: Compound was tested orally for its ability to induce gastric lesions in fasted mice (8-animals per group); type: functional; settings: Stomach, po
Method in brief: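 Male mice (eight per group) fasted overnight, then dosed orally. Killed 4 h later; stomachs removed, stretched and examined for bleeding mucosal erosions. ED50 is the dose expected to cause observable mucosal damage in 50% of animals, calculated from dose-response lines.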

[2] = species: Mus musculus; assay: Analgesic activity tested by phenylquinone induced writhing test in mice; type: functional
[3] = biological target: T1, Prostaglandin E synthase (Bos taurus) (UniProt Q95L14); assay: Ability to inhibit prostaglandin synthetase ([3H]PGE2 synthesis) from [3H]arachidonic acid in bovine seminal vesicles
T1 sequence (whole entry): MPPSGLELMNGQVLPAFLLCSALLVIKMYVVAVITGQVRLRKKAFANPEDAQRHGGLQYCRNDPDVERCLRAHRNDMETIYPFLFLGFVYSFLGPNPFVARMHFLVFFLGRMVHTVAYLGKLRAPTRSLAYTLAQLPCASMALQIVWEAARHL
Method in brief: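 Formation of [³H]-PGE₂ was measured at no fewer than four compound concentrations, each run in duplicate. ID₅₀, the dose expected to give 50% inhibition of prostaglandin synthesis, was read from dose-response lines.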

SMILES | ED50 [1] [mg/kg] | ED50 [2] [mg/kg] | ID50 [3] [µg/mL]
O=C(c1ccccc1)c1cc(Cl)cc2c1OCC2C(=O)O (stereo not given) | 150 | 0.8 | 0.25 (≈ 0.826 µM)
COC(=O)C1COc2c(C(=O)c3ccccc3)cc(Cl)cc21 (stereo not given) |  | 13 | 
O=C(c1ccccc1)c1cc(Cl)cc2c1S(=O)(=O)CC2C(=O)O (stereo not given) |  | > 5 | > 50
O=C(c1ccccc1)c1cc(Br)cc2c1OCC2C(=O)O (stereo not given) |  | > 5 | 
Cc1cc(CC(=O)O)n(C)c1C(=O)c1ccc(Cl)cc1 [ZOMEPIRAC] | 8 | 0.6 | 0.6 (≈ 2.06 µM)
O=C(c1ccccc1)c1cccc2c1COC2C(=O)O (stereo not given) |  | > 16 | 5 (≈ 18.6 µM)
O=C(c1ccccc1)c1cc(Br)cc2c1SCC2C(=O)O (stereo not given) |  | 1.3 | 1.4 (≈ 3.85 µM)
O=C(c1ccccc1)c1cc(F)cc2c1OCC2C(=O)O (stereo not given) |  | 2.9 | 
O=C(c1ccccc1)c1cccc2c1OCC2C(=O)O (stereo not given) |  | 2.8 | 0.7 (≈ 2.61 µM)
Cc1cc(C(=O)c2ccccc2)c2c(c1)C(C(=O)O)CO2 (stereo not given) |  | 1.9 | 2 (≈ 7.08 µM)
O=C(c1ccccc1)c1cccc2c1SCC2C(=O)O (stereo not given) | 13 | 0.6 | 1.2 (≈ 4.22 µM)
O=C(c1cccs1)c1cc(Cl)cc2c1OCC2C(=O)O (stereo not given) |  | > 4 | 
O=C(c1ccccc1)c1ccc2c(c1)C(C(=O)O)CS2 (stereo not given) |  | > 10 | 
O=C(c1ccc(Cl)cc1)c1cc(Cl)cc2c1OCC2C(=O)O (stereo not given) |  | > 4 | 
O=C(c1ccccc1)c1cc(Cl)cc2c1SCC2C(=O)O (stereo not given) | 23 | 0.8 | 0.8 (≈ 2.51 µM)
O=C(c1ccccc1)c1cc(Cl)cc2c1[S+]([O-])CC2C(=O)O (stereo not given) |  | > 5 | > 50

Reference: ChEMBL document CHEMBL1123287, “7-Aroyl-2,3-dihydrobenzo[b]furan-3-carboxylic acids and 7-benzoyl-2,3-dihydrobenzo[b]thiophene-3-carboxylic acids as analgesic agents” (1986)
